Source: ChEMBL document CHEMBL5705899 (Biochem J, 2014)
Activity calls are given as the source filed them. The rule behind the calls is not given here.

Columns and labels:
[1] = target: Tyrosine-protein kinase CSK (Homo sapiens) (UniProt P41240); assay: Inhibition of human CSK at 1 uM using polyEY as substrate in presence of 33P-ATP by ProQinase assay
[2] = target: NUAK family SNF1-like kinase 2 (Homo sapiens) (UniProt Q9H093); assay: Inhibition of human SNARK at 1 uM using histone H2B as substrate in presence of 33P-ATP by ProQinase assay
[3] = target: Tyrosine-protein kinase JAK3 (Homo sapiens) (UniProt P52333); assay: Inhibition of human JAK3 at 1 uM using poly(Ala,Glu,Lys,Tyr) as substrate in presence of 33P-ATP by ProQinase assay
Tyrosine-protein kinase JAK3 (Homo sapiens), sequence (P52333 whole entry, the tested form may be a part): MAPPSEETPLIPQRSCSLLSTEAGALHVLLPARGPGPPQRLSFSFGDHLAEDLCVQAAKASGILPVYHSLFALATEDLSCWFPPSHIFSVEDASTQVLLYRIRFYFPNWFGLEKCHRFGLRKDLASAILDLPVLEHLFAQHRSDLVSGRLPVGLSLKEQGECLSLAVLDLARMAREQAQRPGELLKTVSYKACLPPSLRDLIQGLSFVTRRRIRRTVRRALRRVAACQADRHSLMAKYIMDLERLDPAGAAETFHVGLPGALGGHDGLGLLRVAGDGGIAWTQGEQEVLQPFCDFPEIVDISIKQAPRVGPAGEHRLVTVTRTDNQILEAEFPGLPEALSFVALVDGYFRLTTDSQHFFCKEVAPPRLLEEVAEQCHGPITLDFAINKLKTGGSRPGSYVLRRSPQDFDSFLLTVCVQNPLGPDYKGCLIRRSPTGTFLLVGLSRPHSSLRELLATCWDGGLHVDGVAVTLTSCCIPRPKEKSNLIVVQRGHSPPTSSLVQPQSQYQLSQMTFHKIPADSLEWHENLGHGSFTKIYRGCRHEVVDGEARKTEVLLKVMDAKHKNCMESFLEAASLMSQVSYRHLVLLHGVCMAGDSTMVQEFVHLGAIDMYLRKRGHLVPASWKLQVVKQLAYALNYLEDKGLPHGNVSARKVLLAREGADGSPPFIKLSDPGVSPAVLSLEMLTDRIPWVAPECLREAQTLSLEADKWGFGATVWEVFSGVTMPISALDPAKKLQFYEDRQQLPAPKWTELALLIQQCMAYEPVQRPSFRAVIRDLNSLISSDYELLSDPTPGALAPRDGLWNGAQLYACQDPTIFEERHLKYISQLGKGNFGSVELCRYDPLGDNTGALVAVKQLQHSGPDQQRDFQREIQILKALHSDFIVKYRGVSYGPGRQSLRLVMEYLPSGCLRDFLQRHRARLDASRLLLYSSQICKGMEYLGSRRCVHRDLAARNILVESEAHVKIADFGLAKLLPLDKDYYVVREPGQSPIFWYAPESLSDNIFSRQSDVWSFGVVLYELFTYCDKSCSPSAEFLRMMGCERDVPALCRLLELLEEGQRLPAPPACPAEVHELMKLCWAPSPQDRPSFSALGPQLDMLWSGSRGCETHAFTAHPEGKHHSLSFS

[4] = target: Aurora kinase A (Homo sapiens) (UniProt O14965); assay: Inhibition of recombinant human N-terminal Hi6-tagged Aurora A (2 to 403 residues) expressed in Escherichia coli assessed as remaining activity at 1 uM using LRRLSLGLRRLSLGLRRLSLGLRRLSLG as substrate incubated for 30 mins in presence of [gamma-33P]ATP by filter binding method relative to control
[5] = target: Dual specificity mitogen-activated protein kinase kinase 6 (Homo sapiens) (UniProt P52564); assay: (§1) Inhibition of recombinant human N-terminal MBP-tagged MKK6 (2 to 334 residues) expressed in Escherichia coli assessed as remaining activity at 1 uM using SAPK2a as substrate incubated for 30 mins in presence of [gamma-33P]ATP by filter binding method relative to control
[6] = target: Mitogen-activated protein kinase kinase kinase 14 (Homo sapiens) (UniProt Q99558); assay: Inhibition of human NIK at 1 uM using RBER-CHKtide as substrate in presence of 33P-ATP by ProQinase assay
Mitogen-activated protein kinase kinase kinase 14 (Homo sapiens), sequence (Q99558 whole entry, looked up): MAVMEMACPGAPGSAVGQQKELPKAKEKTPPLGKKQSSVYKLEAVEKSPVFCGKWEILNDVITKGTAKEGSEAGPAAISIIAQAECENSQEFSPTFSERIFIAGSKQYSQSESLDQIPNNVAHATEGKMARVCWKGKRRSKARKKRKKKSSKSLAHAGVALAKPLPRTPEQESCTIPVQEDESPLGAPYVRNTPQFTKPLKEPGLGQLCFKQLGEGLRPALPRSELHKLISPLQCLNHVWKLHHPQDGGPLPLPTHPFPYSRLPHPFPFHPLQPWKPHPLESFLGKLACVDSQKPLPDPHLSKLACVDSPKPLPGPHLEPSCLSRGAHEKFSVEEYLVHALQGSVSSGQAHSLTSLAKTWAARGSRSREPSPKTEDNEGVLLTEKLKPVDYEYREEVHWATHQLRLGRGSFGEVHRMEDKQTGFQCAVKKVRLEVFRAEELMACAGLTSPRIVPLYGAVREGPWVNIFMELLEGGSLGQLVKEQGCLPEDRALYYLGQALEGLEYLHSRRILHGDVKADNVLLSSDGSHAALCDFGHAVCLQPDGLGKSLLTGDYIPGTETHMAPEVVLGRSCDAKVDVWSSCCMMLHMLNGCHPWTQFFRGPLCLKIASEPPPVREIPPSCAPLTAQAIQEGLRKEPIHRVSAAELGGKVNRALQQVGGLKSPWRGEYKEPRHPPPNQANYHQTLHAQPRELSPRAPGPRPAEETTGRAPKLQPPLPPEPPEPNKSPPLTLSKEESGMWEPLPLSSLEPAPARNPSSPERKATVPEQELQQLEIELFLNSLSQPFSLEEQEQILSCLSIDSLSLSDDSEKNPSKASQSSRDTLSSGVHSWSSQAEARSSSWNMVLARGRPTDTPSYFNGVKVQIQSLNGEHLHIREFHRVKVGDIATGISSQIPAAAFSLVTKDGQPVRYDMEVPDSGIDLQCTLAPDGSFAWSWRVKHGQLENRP

[7] = target: Activin receptor type-1B (Homo sapiens) (UniProt P36896); assay: Inhibition of human ACVR1B at 1 uM using RBER-CHKtide as substrate in presence of 33P-ATP by ProQinase assay
[8] = target: Ribosomal protein S6 kinase alpha-6 (Homo sapiens) (UniProt Q9UK32); assay: Inhibition of human RPS6KA6 at 1 uM using RBER-GSK3 as substrate in presence of 33P-ATP by ProQinase assay
[9] = target: Serine/threonine-protein kinase N1 (Homo sapiens) (UniProt Q16512); assay: Inhibition of human PRK1 at 1 uM using RBER-CHKtide as substrate in presence of 33P-ATP by ProQinase assay
[10] = target: CDK9/Cyclin K (Homo sapiens) (UniProt P50750+O75909); assay: Inhibition of human CDK9/CycK at 1 uM using RBER-CHKtide as substrate in presence of 33P-ATP by ProQinase assay; assay type: protein-complex assay
[11] = target: Mitogen-activated protein kinase kinase kinase 5 (Homo sapiens) (UniProt Q99683); assay: Inhibition of recombinant human N-terminal GST-tagged ASK1 (670 to 950 residues) expressed in Escherichia coli assessed as remaining activity at 1 uM using MBP as substrate incubated for 30 mins in presence of [gamma-33P]ATP by filter binding method relative to control
[12] = target: Phosphatidylinositol 4-phosphate 5-kinase type-1 gamma (Homo sapiens, UniProt O60331); assay: Inhibition of PIP5K1C (unknown origin) using D-myo-PIP as substrate incubated for 45 mins by ADP-Glo assay
In short: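 Substrates were 14 μM PtdIns 4-phosphate and 20 μM ATP, with inhibitor at varying concentrations. Reactions ran 45 min at ambient temperature, then luminescence detection was done as for the PI4K assays.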

[13] = target: Tyrosine-protein kinase ZAP-70 (Homo sapiens) (UniProt P43403); assay: Inhibition of human ZAP70 at 1 uM using polyEY as substrate in presence of 33P-ATP by ProQinase assay
[14] = target: CDK2/Cyclin A2 (Homo sapiens) (UniProt P24941+P20248); assay: Inhibition of human CDK2/CycA2 at 1 uM using RBER-CHKtide as substrate in presence of 33P-ATP by ProQinase assay; assay type: protein-complex assay
[15] = target: Serine/threonine-protein kinase pim-2 (Homo sapiens) (UniProt Q9P1W9); assay: Inhibition of recombinant human N-terminal GST-tagged PIM2 (2 to 334 residues) expressed in Escherichia coli assessed as remaining activity at 1 uM using RSRHSSYPAGT as substrate incubated for 30 mins in presence of [gamma-33P]ATP by filter binding method relative to control
[16] = target: Serine/threonine-protein kinase Sgk3 (Homo sapiens) (UniProt Q96BR1); assay: Inhibition of human SGK3 at 1 uM using RBER-GSK3 as substrate in presence of 33P-ATP by ProQinase assay
[17] = target: Mitogen-activated protein kinase 12 (Homo sapiens) (UniProt P53778); assay: Inhibition of recombinant human N-terminal GST-tagged P38gamma (1 to 367 residues) expressed in Escherichia coli assessed as remaining activity at 1 uM using MBP as substrate incubated for 30 mins in presence of [gamma-33P]ATP by filter binding method relative to control
Mitogen-activated protein kinase 12 (Homo sapiens), sequence (P53778 whole entry, the tested form may be a part, canonical isoform): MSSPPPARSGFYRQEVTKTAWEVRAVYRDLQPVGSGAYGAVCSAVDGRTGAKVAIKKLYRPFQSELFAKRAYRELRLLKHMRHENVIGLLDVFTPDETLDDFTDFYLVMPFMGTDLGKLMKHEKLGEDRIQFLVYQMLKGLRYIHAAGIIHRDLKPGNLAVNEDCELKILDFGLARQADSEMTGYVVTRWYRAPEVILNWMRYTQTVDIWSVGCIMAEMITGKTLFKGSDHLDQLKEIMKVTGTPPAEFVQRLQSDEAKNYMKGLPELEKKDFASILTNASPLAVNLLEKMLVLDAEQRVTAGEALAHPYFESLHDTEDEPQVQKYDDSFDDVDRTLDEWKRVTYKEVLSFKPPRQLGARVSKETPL

[18] = target: Phosphatidylinositol 4,5-bisphosphate 3-kinase catalytic subunit delta isoform (Homo sapiens, UniProt O00329); assay: Inhibition of PI3Kdelta (unknown origin) using PtdIns(4,5)P2 as substrate preincubated for 20 mins followed by substrate addition and measured after 80 mins by Kinase-Glo assay
Phosphatidylinositol 4,5-bisphosphate 3-kinase catalytic subunit delta isoform, sequence (O00329 whole entry, canonical isoform): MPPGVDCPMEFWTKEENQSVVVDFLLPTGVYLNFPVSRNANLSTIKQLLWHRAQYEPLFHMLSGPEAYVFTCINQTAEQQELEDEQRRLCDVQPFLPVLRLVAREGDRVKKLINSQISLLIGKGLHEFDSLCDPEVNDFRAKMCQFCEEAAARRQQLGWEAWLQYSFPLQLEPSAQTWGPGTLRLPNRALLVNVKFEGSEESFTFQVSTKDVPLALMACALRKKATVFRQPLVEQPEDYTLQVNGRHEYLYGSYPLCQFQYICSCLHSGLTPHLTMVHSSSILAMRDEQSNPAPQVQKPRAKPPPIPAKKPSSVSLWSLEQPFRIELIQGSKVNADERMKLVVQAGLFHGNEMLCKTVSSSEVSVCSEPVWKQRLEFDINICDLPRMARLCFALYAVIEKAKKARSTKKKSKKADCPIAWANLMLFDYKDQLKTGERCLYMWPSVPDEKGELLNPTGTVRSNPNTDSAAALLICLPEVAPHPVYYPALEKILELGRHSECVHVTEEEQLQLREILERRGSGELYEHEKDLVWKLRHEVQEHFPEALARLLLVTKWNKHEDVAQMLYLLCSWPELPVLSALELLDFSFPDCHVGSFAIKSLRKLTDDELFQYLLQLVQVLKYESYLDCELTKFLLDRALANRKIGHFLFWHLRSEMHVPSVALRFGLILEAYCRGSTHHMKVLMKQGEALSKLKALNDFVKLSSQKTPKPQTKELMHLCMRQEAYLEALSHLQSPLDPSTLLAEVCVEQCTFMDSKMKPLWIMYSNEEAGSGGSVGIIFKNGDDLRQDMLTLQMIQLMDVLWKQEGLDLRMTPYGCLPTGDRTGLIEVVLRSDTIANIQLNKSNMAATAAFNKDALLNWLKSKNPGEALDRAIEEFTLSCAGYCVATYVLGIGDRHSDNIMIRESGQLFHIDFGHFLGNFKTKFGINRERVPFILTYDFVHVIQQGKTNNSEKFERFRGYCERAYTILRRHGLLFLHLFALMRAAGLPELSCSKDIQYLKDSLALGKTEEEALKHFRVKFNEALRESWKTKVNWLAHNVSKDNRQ

[19] = target: Serine/threonine-protein kinase MARK1 (Homo sapiens) (UniProt Q9P0L2); assay: as §1, with “His6-tagged MARK1” for “MBP-tagged MKK6”, “795” for “334”, “baculovirus infected Sf21 cells” for “Escherichia coli”, “KKKVSRSGLYRSPSMPENLNRPR” for “SAPK2a”
[20] = target: Macrophage-stimulating protein receptor (Homo sapiens) (UniProt Q04912); assay: Inhibition of human RON at 1 uM using polyEY as substrate in presence of 33P-ATP by ProQinase assay
[21] = target: Ephrin type-A receptor 8 (Homo sapiens) (UniProt P29322); assay: Inhibition of human EPHA8 at 1 uM using polyEy as substrate in presence of 33P-ATP by ProQinase assay
Ephrin type-A receptor 8 (Homo sapiens), sequence (P29322 whole entry): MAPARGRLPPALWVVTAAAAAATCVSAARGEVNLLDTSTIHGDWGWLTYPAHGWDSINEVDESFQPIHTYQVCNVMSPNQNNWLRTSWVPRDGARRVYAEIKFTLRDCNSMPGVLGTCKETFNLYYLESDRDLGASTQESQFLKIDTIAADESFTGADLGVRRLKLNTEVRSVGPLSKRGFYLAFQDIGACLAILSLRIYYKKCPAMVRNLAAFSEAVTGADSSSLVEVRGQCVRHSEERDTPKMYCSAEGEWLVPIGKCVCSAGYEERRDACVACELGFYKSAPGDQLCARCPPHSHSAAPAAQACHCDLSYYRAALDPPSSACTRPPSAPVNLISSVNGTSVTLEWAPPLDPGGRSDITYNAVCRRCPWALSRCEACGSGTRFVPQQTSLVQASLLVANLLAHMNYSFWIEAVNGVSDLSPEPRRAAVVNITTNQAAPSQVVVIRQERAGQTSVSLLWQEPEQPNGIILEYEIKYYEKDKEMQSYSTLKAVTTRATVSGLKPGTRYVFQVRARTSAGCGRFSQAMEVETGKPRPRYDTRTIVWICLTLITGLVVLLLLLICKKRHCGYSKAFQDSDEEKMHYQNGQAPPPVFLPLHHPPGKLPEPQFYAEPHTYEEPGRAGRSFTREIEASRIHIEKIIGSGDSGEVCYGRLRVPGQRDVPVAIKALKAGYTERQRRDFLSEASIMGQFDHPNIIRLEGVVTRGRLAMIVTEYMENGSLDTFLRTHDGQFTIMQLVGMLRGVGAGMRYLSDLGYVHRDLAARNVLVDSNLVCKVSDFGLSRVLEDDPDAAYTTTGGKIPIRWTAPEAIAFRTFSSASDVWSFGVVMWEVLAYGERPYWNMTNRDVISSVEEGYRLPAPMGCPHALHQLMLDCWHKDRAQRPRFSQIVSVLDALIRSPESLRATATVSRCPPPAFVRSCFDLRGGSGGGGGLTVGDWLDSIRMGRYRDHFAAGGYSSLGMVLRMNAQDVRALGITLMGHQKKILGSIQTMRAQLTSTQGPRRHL

U2OS = assay: Inhibition of PI3K in human U2OS cells expressing FLAG-tagged SGK3 assessed as reduction in PRAS40 phosphorylation at T246 residues at 0.01 to 1 uM 1 hr by immunoblot analysis; assay type: cell-based; settings: dose 0.01-1 µM
In short: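 Flp-In T-REx U2OS cells were grown in McCoy medium with 10% FBS. Expression of C-terminally FLAG-tagged full-length SGK3 was induced with 0.01 mg/ml doxycycline for 24 h. Cells were treated with inhibitor for 1 h and lysed in phosphatase-inhibitor buffer. Lysates were cleared at 16000 g for 10 min at 4°C, protein was measured by Bradford, and phosphorylation was read by immunoblot with ECL detection.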

[22] = target: Mitogen-activated protein kinase 12 (Homo sapiens) (UniProt P53778); assay: Inhibition of human P38gamma at 1 uM using RBER-IRStide as substrate in presence of 33P-ATP by ProQinase assay
[23] = target: Tyrosine-protein kinase TXK (Homo sapiens) (UniProt P42681); assay: Inhibition of human TXK at 1 uM using RBER-CHKtide as substrate in presence of 33P-ATP by ProQinase assay

Tyrosine-protein kinase CSK (Homo sapiens), sequence (P41240 2-450 limits assumed): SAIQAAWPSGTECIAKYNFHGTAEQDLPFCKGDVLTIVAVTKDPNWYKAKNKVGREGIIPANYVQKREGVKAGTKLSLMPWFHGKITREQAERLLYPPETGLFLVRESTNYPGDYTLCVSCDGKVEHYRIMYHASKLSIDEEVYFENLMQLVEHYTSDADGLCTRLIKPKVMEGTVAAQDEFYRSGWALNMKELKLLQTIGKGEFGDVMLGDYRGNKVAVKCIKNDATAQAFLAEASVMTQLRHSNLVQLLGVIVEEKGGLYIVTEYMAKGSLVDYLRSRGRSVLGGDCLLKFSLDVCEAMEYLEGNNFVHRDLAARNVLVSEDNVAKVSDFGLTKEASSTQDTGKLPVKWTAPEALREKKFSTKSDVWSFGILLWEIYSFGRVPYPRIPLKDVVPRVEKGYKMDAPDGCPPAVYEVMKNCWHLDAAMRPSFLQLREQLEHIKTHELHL

CC(C)(O)CNc1ncc(-c2ccnc(Nc3ccnc(Cl)c3)n2)c(CC2CC2)n1
inhibition [1]: inactive
inhibition [2]: inactive
inhibition [3]: inactive
Activity [4]: 110%
Activity [5]: 124%
inhibition [6]: inactive
inhibition [7]: inactive
inhibition [8]: inactive
inhibition [9]: inactive
inhibition [10]: inactive
Activity [11]: 124%
IC50 [12]: 382 nM
inhibition [13]: inactive
inhibition [14]: inactive
Activity [15]: 113%
inhibition [16]: inactive
Activity [17]: 133%
IC50 [18]: 1900 nM
Activity [19]: 114%
inhibition [20]: inactive
inhibition [21]: inactive
inhibition (U2OS): inactive
inhibition [22]: inactive
inhibition [23]: inactive
